Data set [1] has as its system Mus musculus. Nature of the data set: AUC (0 to 24 hrs) in Balb/c mouse at 20 mg/kg, po. The data set is classed as ADME, organism-based, Plasma. The settings on record: in vivo. Details: time < 24 hr, dose 20 mg/kg, route oral. The method, boiled down:
(§1)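 Male Balb/c mice (n = 3 per group). Compound as a 2.5 mg/mL solution in PEG300/D5W 3:1, filtered. Given by lateral tail vein at 5 mg/kg (2 mL/kg) or orally at 20 mg/kg (8 mL/kg). Six serial 50 μL retro-orbital blood samples to 24 h, heparinized plasma. Plasma extracted with acetonitrile:methanol 3:1 with internal standard, LC-MS/MS. Noncompartmental analysis; F = AUCpo×dose_iv/AUCiv×dose_po.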

Data set [2] concerns Plasmodium falciparum. Nature of the data set: Antimalarial activity against Plasmodium falciparum 3D7 after 72 hrs by SYBR green fluorescence assay. Conditions: 3D7, 72 h. The data set is classed as functional, organism-based. The method, boiled down:
(§2)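 P. falciparum grown in O+ erythrocytes, screened in medium without human serum plus 0.5% Albumax II. Twelve-point half-log dilutions up to 10 μM final. 0.3% parasitemia, 2.5% hematocrit; 72 h at 37 °C under low-oxygen gas. Lysis buffer with SYBR Green added, 24 h at 25 °C, fluorescence read at 485/530 nm.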

Data set [3] can be described thus: Half life in Balb/c mouse at 5 mg/kg, iv. The settings on record: in vivo. The data set is classed as ADME, organism-based. Further details: dose 5 mg/kg, route intravenous. The method, boiled down: as §1
Data set [4] in a line: Cmax in Balb/c mouse at 20 mg/kg, po. Conditions: in vivo. The data set is classed as ADME, organism-based. Further details: dose 20 mg/kg, route oral. The method, boiled down: as §1
Data set [5] can be described thus: Apparent permeability across basolateral to apical side in human Caco2 cells by LC/MS analysis. The data set is classed as ADME, cell-based. Conditions: Caco-2. The method, boiled down: (§3)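 Caco-2 monolayers in 96-well format. Compound measured in apical and basolateral chambers by LC/MS, giving Papp in the A–B and B–A directions. Values reported in cm/s × 10⁶.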
Background: Caco-2 monolayers are a common model of the intestinal barrier.

Data set [6] in a line: Permeability of the compound by PAMPA. The data set is classed as ADME. The method, boiled down:
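PAMPA in 96-well filter plates. Permeated compound quantified by UV absorbance at 260–290 nm. Reported as percentage absorbed.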
(In general: The PAMPA barrier holds no transporters, so it reflects passive diffusion.)

Data set [7] relates to Rattus norvegicus. Briefly: (§4) Cmax in Wistar rat at 10 mg/kg, po. The data set is classed as ADME, organism-based. Details: dose 10 mg/kg, route oral. Conditions: in vivo, BLD = below limit of detection. The method, boiled down: (§5)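 Rat snapshot PK: two Wistar rats dosed orally at 10 mg/kg, formulated at 2.5 mg/mL in 75% PEG300/25% D5W. Blood (100 μL) taken at 0.5, 1, 3 and 5 h post dose. Plasma pooled by sampling time, then analysed by LC-MS/MS.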

Data set [8] can be described thus: Tmax in Balb/c mouse at 20 mg/kg, po. The data set is classed as ADME, organism-based. Details: dose 20 mg/kg, route oral. Conditions: in vivo. The method, boiled down: as §1
A short description of data set [9]: Clearance in Balb/c mouse plasma at 5 mg/kg, iv. The data set is classed as ADME, organism-based. Further details: dose 5 mg/kg, route intravenous. The method, boiled down:
as §1

Data set [10] concerns Plasmodium berghei. Briefly: Antimalarial activity against Plasmodium berghei ANKA expressing GFP infected in NMRI mouse assessed as increase of mouse survival at 100 mg/kg, po administered 24 hrs post infection (reference value: 6 to 7 days). The data set is classed as functional.
Data set [11] concerns Mus musculus. Briefly: Oral bioavailability in Balb/c mouse at 20 mg/kg. The settings on record: in vivo. The data set is classed as ADME, organism-based. The method, boiled down: as §1
The nature of data set [12]: Half life in Balb/c mouse at 20 mg/kg, po. The data set is classed as ADME, organism-based. Details: dose 20 mg/kg, route oral. Conditions: in vivo. The method, boiled down: as §1
A short description of data set [13]: Apparent permeability across apical to basolateral side in human Caco2 cells by LC/MS analysis. The settings on record: Caco-2. The data set is classed as ADME, cell-based. The method, boiled down:
as §3

Data set [14] has as its system Mus musculus. Nature of the data set: AUC (0 to 24 hrs) in Balb/c mouse at 5 mg/kg, iv. The data set is classed as ADME, organism-based, Plasma. Details: time < 24 hr, dose 5 mg/kg, route intravenous. Conditions: in vivo. The method, boiled down: as §1
The subject of data set [15] is Plasmodium falciparum. Briefly: Antimalarial activity against Plasmodium falciparum W2 after 72 hrs by SYBR green fluorescence assay. The data set is classed as functional, organism-based. The settings on record: W2, 72 h. The method, boiled down: as §2
Data set [16] concerns Plasmodium berghei. Nature of the data set: Antimalarial activity against Plasmodium berghei ANKA expressing GFP infected in NMRI mouse assessed as increase of mouse survival at 30 mg/kg, po administered 24 hrs post infection (reference value: 6 to 7 days). The data set is classed as functional.
Data set [17] is described as follows: Volume of distribution in Balb/c mouse at 5 mg/kg, iv. The data set is classed as ADME, organism-based. Further details: dose 5 mg/kg, route intravenous. The settings on record: in vivo. The method, boiled down:
as §1

Data set [18] deals with Voltage-gated inwardly rectifying potassium channel KCNH2 (Homo sapiens, UniProt Q12809). Briefly: Inhibition of human ERG channel expressed in CHO cells by patch clamp assay. The data set is classed as cell-based. In general terms: In patch-clamp work, channel activity is measured electrically.
Voltage-gated inwardly rectifying potassium channel KCNH2, sequence (Q12809 whole entry): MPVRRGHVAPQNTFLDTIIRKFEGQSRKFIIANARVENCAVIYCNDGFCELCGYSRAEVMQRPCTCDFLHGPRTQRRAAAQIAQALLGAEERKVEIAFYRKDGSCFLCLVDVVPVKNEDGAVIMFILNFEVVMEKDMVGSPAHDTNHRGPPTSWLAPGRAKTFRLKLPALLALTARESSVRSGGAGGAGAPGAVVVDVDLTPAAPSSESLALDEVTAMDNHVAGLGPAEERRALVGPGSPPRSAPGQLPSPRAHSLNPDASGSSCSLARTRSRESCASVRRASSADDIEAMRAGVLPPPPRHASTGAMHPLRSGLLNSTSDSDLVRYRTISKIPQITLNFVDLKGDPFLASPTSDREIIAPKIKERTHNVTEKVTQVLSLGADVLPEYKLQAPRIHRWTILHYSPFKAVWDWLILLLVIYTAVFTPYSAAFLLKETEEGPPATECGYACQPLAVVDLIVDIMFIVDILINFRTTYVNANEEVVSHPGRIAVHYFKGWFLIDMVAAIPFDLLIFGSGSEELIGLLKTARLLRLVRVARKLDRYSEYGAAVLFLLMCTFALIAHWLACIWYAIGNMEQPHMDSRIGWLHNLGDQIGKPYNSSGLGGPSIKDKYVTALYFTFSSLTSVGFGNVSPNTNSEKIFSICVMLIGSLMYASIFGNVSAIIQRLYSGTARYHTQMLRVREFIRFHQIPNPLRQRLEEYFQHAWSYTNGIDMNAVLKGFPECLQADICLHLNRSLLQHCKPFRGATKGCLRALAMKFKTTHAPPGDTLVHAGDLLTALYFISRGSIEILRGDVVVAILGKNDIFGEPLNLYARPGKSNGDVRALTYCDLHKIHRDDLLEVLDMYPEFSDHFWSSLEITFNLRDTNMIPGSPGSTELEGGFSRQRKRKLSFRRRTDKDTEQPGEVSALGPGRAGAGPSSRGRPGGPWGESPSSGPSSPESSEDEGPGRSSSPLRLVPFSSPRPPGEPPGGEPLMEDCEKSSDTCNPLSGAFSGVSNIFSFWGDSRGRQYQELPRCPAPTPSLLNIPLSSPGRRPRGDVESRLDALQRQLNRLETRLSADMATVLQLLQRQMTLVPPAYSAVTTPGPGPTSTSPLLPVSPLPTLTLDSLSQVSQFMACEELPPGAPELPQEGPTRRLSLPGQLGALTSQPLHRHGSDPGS
Data set [19] concerns Rattus norvegicus. Nature of the data set: Dose normalized AUC (0 to 5 hrs) in Wistar rat at 10 mg/kg, po. The settings on record: in vivo. The data set is classed as ADME, organism-based. Further details: dose 10 mg/kg, route oral. The method, boiled down: as §5
Data set [20] deals with Plasmodium berghei. Briefly: Antimalarial activity against Plasmodium berghei ANKA expressing GFP infected in NMRI mouse assessed as reduction of parasite level in blood at 30 mg/kg, po administered 24 hrs post infection qd for 3 days measured after 96 hrs post infection by flow cytometry. The data set is classed as functional. Details: scale not given: the % may be the effect or the level left. The method, boiled down: (§6)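 Female NMRI mice (20–22 g, n=3) are infected i.v. with 2×10^7 P. berghei GFP ANKA-infected erythrocytes. Oral compound in 75% PEG300/25% D5W is given at 10 mL/kg, once at 24 h or daily at 24/48/72 h post-infection. Parasitemia is read by flow cytometry at 72 h (single dose) or 96 h (triple dose). Activity is % reduction of mean parasitemia versus untreated controls.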

Data set [21] in a line: AUC (0 to 5 hrs) in Wistar rat at 10 mg/kg, po. The data set is classed as ADME, organism-based. Further details: dose 10 mg/kg, route oral. Conditions: plasma.
The nature of data set [22]: Metabolic stability in mouse liver microsomes assessed as hepatic extraction ratio by LC/MS/MS analysis in presence of CYP. The data set is classed as ADME, Microsome. The method, boiled down: (§7)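 Liver microsomes (human, mouse, rat). Compound depletion followed by LC/MS/MS. Loss of parent used to derive in vitro half-life and hepatic extraction ratio.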
Data set [23] can be described thus: as §4. The data set is classed as ADME, organism-based. Further details: dose 10 mg/kg, route oral. The settings on record: Wistar, in vivo. The method, boiled down:
as §5

The nature of data set [24]: Metabolic stability in human liver microsomes assessed as hepatic extraction ratio by LC/MS/MS analysis in presence of CYP. The data set is classed as ADME, Microsome. The method, boiled down: as §7
Data set [25] relates to Plasmodium berghei. Briefly: Antimalarial activity against Plasmodium berghei ANKA expressing GFP infected in NMRI mouse assessed as increase of mouse survival at 30 mg/kg, po administered 24 hrs post infection qd for 3 days (reference value: 6 to 7 days). The data set is classed as functional.
Data set [26] concerns Plasmodium berghei. Briefly: Antimalarial activity against Plasmodium berghei ANKA expressing GFP infected in NMRI mouse assessed as reduction of parasite level in blood at 100 mg/kg, po administered 24 hrs post infection measured after 72 hrs post infection by flow cytometry. The data set is classed as functional. Details: scale not given: the % may be the effect or the level left. The method, boiled down: as §6

A short description of data set [27]: Metabolic stability in rat liver microsomes assessed as hepatic extraction ratio by LC/MS/MS analysis in presence of CYP. The data set is classed as ADME, Microsome. The method, boiled down:
as §7

The test system of data set [28] is Plasmodium berghei. Nature of the data set: Antimalarial activity against Plasmodium berghei ANKA expressing GFP infected in NMRI mouse assessed as reduction of parasite level in blood at 30 mg/kg, po administered 24 hrs post infection measured after 72 hrs post infection by flow cytometry. The data set is classed as functional. Details: scale not given: the % may be the effect or the level left. The method, boiled down:
as §6

These results are taken from ChEMBL document CHEMBL2057141, “Imidazolopiperazines: lead optimization of the second-generation antimalarial agents” (J Med Chem, 2012).

pEC50, pIC50: −log10 of the molar value.

One may read the AUC as concentration integrated over time. A word on the pEC50: it is the EC50 on a negative log10 scale, so that one unit is a factor of ten. One may read the half-life as how long it takes for the measured level to halve. One may read the Cmax as the highest concentration seen after dosing. What is called Papp B→A is the apparent permeability from the basolateral to the apical side of a cell layer. By Tmax is commonly meant the time at which the peak concentration occurs. A word on the clearance: it is the rate of elimination divided by the concentration. A word on the Papp A→B: it is the apparent permeability from the apical to the basolateral side of a cell layer. A word on the Vd: it is the apparent volume that relates the amount in the body to the concentration in plasma or blood. By pIC50 is commonly meant the negative decadic logarithm of the IC50, by convention in mol/L. For orientation: AUC(0-t) means exposure summed from dosing to a finite time, without extrapolation to infinity.

Consider `Cc1ccc(Nc2c(-c3ccc(F)cc3)nc3n2CCN(C(=O)C(C)(C)N)C3(C)C)cc1`, for which the exposure (AUC) was found to be 32.409 µM·h in the data set with Mus musculus [1] and 7.607 µM·h in the data set on Mus musculus [14]. For the same compound, the pEC50 was 8.70 in the data set with Plasmodium falciparum [2] and 8.40 in the data set with Plasmodium falciparum [15]. For the same compound, the half-life in data set [3] was 18 h; in data set [12], 14.5 h. The maximum concentration (Cmax) was 1640 nM in [4] and “BLD” with Rattus norvegicus [7]. Besides, the Papp B→A in [5] is 2.37 ×10⁻⁶ cm/s. The same compound came in with a permeability in data set [6] of 99.5%. Besides, the time to peak (Tmax) in data set [8] was 1 h. In [9], the clearance was determined as 36.1 mL/min/kg. In addition, the Survival with Plasmodium berghei [10] was found to be 16.7 days; with Plasmodium berghei [16], 15.3 days. Also, in the data set with Mus musculus [11], the F is reported as 107%. For the same compound, the Papp A→B in [13] came out at 3.5 ×10⁻⁶ cm/s. Besides, the Vd in data set [17] turned out to be 7.5 L/kg.
As to `CC1(C)c2nc(-c3ccc(F)cc3)c(Nc3ccc(F)c(F)c3)n2CCN1C(=O)CN`, the exposure (AUC) was found to be 21.058 µM·h in the data set with Mus musculus [1] and 7.062 µM·h with Mus musculus [14]. In addition, the pEC50 was 8.40 with Plasmodium falciparum [2] and 8.30 in the data set with Plasmodium falciparum [15]. Moreover, the negative-log IC50 (pIC50) in data set [18] was less than 4.52. Moreover, the AUC/dose in the data set on Rattus norvegicus [19] is given as 0.95 min.ug/ml/(mg/kg). The figures for the half-life in data set [3] and in data set [12] were 5.5 h and 5.21 h, respectively. Also, the Activity is listed as 99.7% in the data set with Plasmodium berghei [20], 99.1% in the data set on Plasmodium berghei [26] and 99% in the data set on Plasmodium berghei [28]. Further, the Cmax in [4] amounted to 1720 nM; in [23] it was 96.7 nM. Moreover, the basolateral-to-apical permeability (Papp B→A) in [5] was 1.3 ×10⁻⁶ cm/s. This compound registered a permeability in [6] of 51.5%. The same compound registered an area under the curve AUC(0-t) at 4 h in data set [21] of 0.367 µM·h. Further, the hepatic extraction ratio in [22] worked out at 0.46; in [24], 0.53; in data set [27], 0.69. Besides, the Tmax in data set [8] was found to be 3 h. This compound yielded a clearance in data set [9] of 27.5 mL/min/kg. Moreover, the values for the Survival in the data set on Plasmodium berghei [10], in the data set with Plasmodium berghei [25] and with Plasmodium berghei [16] were 16.7 days, 17 days and 15 days, respectively. In addition, the F in the data set on Mus musculus [11] is recorded as 75%. The Papp A→B in data set [13] was 0.61 ×10⁻⁶ cm/s. This compound also showed a Vd in data set [17] of 7.5 L/kg.
